The record followed here is BindingDB's records for doi:10.1021/jm00192a005 (1979).

The test has as its target T1, Thymidine kinase, cytosolic (Cricetulus griseus, UniProt P09768).
T1 sequence (P09768 whole entry): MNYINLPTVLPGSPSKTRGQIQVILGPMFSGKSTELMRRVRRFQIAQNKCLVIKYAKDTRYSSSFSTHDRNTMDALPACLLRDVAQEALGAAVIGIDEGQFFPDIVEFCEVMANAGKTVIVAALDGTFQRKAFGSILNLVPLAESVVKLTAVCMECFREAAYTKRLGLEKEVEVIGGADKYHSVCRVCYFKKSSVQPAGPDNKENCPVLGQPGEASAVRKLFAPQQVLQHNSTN
As to the kind of experiment: Competitive inhibition of thymidine kinase in BHK21 (C13) cells using thymidine as substrate assessed as formation of TMP by Lineweaver-Burk plot analysis. Put shortly: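 BHK21(C13) cells sonicated in 0.05 M NaCl; 100000g supernatant stored in 50% glycerol at 4 °C. Assay in Tris-HCl 0.05 M pH 8.0, ATP 5 mM, MgCl2 2.5 mM, [14C]thymidine at four or more levels from 3.6 to 18 μM, two inhibitor levels plus a no-inhibitor control, duplicates, 10 min at 37 °C. [14C]TMP captured on DEAE-cellulose disks and counted by scintillation; Ki taken from Lineweaver-Burk plots.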

Regarding `Nc1cn([C@H]2C[C@H](O)[C@@H](CO)O2)c(=O)[nH]c1=O`, the Ki was 450 µM.
In the case of `N#Cc1cn([C@H]2C[C@H](O)[C@@H](CO)O2)c(=O)[nH]c1=O`, the Ki amounted to 220 µM.
For the compound `NCc1cn([C@H]2C[C@H](O)[C@@H](CO)O2)c(=O)[nH]c1=O`, the Ki amounted to 1700 µM.
In the case of `CCCCCn1c(=O)c(C)cn([C@H]2C[C@H](O)[C@@H](CO)O2)c1=O`, the inhibition constant Ki was 72 µM.
For `CC(=O)NCC(O)[C@H]1O[C@@H](n2cc(C)c(=O)[nH]c2=O)C[C@@H]1O` (stereo partly drawn) the value was 270 µM; for `CCC(=O)NCC(O)[C@H]1O[C@@H](n2cc(C)c(=O)[nH]c2=O)C[C@@H]1O` (stereo partly drawn), 160 µM; for `CCNC[C@H]1O[C@@H](n2cc(C)c(=O)[nH]c2=O)C[C@@H]1O`, 190 µM.
`CCCCNC[C@H]1O[C@@H](n2cc(C)c(=O)[nH]c2=O)C[C@@H]1O`: the Ki stood at 270 µM.
As for `CCCCCCNC[C@H]1O[C@@H](n2cc(C)c(=O)[nH]c2=O)C[C@@H]1O`, the Ki was 180 µM.
Take `CCCCCCN(C[C@H]1O[C@@H](n2cc(C)c(=O)[nH]c2=O)C[C@@H]1O)C(C)=O`: the Ki was 4400 µM.
With `CC(=O)NCCNC[C@H]1O[C@@H](n2cc(C)c(=O)[nH]c2=O)C[C@@H]1O`, the Ki was found to be 250 µM.
On to `CC(=O)N(C)CCN(C)C[C@H]1O[C@@H](n2cc(C)c(=O)[nH]c2=O)C[C@@H]1O`, for which the Ki came out at 900 µM.
Turning to `Cc1cn([C@H]2C[C@H](O)[C@@H](CSCCO)O2)c(=O)[nH]c1=O`, the Ki stood at 800 µM.
With `Cc1cn([C@H]2C[C@H](O)[C@@H](CSCCC(=O)O)O2)c(=O)[nH]c1=O`, the Ki came to 500 µM.
As for `Cc1cn([C@H]2C[C@H](O)[C@@H](CSCCCC(=O)O)O2)c(=O)[nH]c1=O`, the inhibition constant (Ki) stood at 1200 µM.
As for `CC(=O)N[C@H]1C[C@H](n2cc(C)c(=O)[nH]c2=O)O[C@@H]1CO`, the Ki stood at 2500 µM.
The result for `CCS[C@H]1C[C@H](n2cc(C)c(=O)[nH]c2=O)O[C@@H]1CO` reads 12 µM.
For `CC(=O)NC[C@H]1O[C@@H](n2cc(C)c(=O)[nH]c2=O)C[C@@H]1O` [N-[(2R,5R)-3-Hydroxy-5-(5-methyl-2,4-dioxo-3,4-dihydro-2H-pyrimidin-1-yl)-tetrahydro-furan-2-ylmethyl]-acetamide], the Ki came out at 6500 µM.

Usually Ki stands for the dissociation constant of the complex between target and ligand, obtained from inhibition or displacement.
